# Data taken from ChEMBL document CHEMBL5058577, “EUbOPEN Chemogenomics Library 2 (Multiplex)” (2022).
# Test system: U2OS
# Assay: Multiplex assay against U2OS
# Assay type: toxicity, cell-based
# Conditions: human
# Procedure, shortened: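 Four dyes were applied at seeding to live cells: Hoechst33342, BioTracker Green Microtubule Cytoskeleton Dye, MitoTracker Red and Annexin V Alexa Fluor 680. Imaging after compound addition used a CQ1 microscope at 37°C and 5% CO2. CellPathfinder machine-learning gating then sorted cells into Hoechst high-intensity objects or normal cells, normal cells into healthy, pyknosed or fragmented nuclei, and pyknosed cells into mitotic or apoptotic, with tubulin, mitochondrial-mass and membrane-permeability phenotypes given as per cents of healthy-nucleus cells.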
# [1] = 12 h, 1 µM, compound concentration 1 uM, replicate 1
# [2] = 12 h, 1 µM, compound concentration 1 uM, replicate 2
# [3] = 12 h, 10 µM, compound concentration 10 uM, replicate 1
# [4] = 12 h, 10 µM, compound concentration 10 uM, replicate 2
# [5] = 24 h, 1 µM, compound concentration 1 uM, replicate 1
# [6] = 24 h, 1 µM, compound concentration 1 uM, replicate 2
# [7] = 24 h, 10 µM, compound concentration 10 uM, replicate 1
# [8] = 24 h, 10 µM, compound concentration 10 uM, replicate 2
# [9] = 48 h, 1 µM, compound concentration 1 uM, replicate 1
# [10] = 48 h, 1 µM, compound concentration 1 uM, replicate 2
# [11] = 48 h, 10 µM, compound concentration 10 uM, replicate 1
# [12] = 48 h, 10 µM, compound concentration 10 uM, replicate 2
compound,measurement,setting,value
C[C@H](N)COC(=O)[C@@H](CCCCN)NC(=O)Cc1c(-c2ccc3ccccc3c2)[nH]c2c1ccc1ccccc12,Population Apoptotic (%),[1],73%
same,Population Fragmented Nuclei (%),[1],26%
same,Population Healthy Nuclei (%),[1],66%
same,Population Hoechst High Intensity Objects (%),[1],3%
same,Population Membrane Permeable-Phenotype (%),[1],6%
same,Population Mitochondria Different-Phenotype (%),[1],3%
same,Population Mitotic Cells (%),[1],26%
same,Population Normal (%),[1],96%
same,Population Pyknosed Nuclei (%),[1],6%
same,Population Tubulin-Different-Phenotype (%),[1],3%
same,Total Cell Count,[1],244
same,Population Apoptotic (%),[2],75%
same,Population Fragmented Nuclei (%),[2],14%
same,Population Healthy Nuclei (%),[2],78%
same,Population Hoechst High Intensity Objects (%),[2],0%
same,Population Membrane Permeable-Phenotype (%),[2],4%
same,Population Mitochondria Different-Phenotype (%),[2],2%
same,Population Mitotic Cells (%),[2],25%
same,Population Normal (%),[2],99%
same,Population Tubulin-Different-Phenotype (%),[2],4%
same,Total Cell Count,[2],128
same,Population Apoptotic (%),[3],78%
same,Population Fragmented Nuclei (%),[3],23%
same,Population Healthy Nuclei (%),[3],69%
same,Population Hoechst High Intensity Objects (%),[3],2%
same,Population Membrane Permeable-Phenotype (%),[3],5%
same,Population Mitochondria Different-Phenotype (%),[3],1%
same,Population Mitotic Cells (%),[3],21%
same,Population Normal (%),[3],97%
same,Population Pyknosed Nuclei (%),[3],7%
same,Population Tubulin-Different-Phenotype (%),[3],3%
same,Total Cell Count,[3],279
same,Population Apoptotic (%),[4],50%
same,Population Fragmented Nuclei (%),[4],24%
same,Population Healthy Nuclei (%),[4],73%
same,Population Hoechst High Intensity Objects (%),[4],0%
same,Population Membrane Permeable-Phenotype (%),[4],17%
same,Population Mitochondria Different-Phenotype (%),[4],3%
same,Population Mitotic Cells (%),[4],50%
same,Population Normal (%),[4],100%
same,Population Pyknosed Nuclei (%),[4],1%
same,Population Tubulin-Different-Phenotype (%),[4],5%
same,Total Cell Count,[4],106
same,Population Apoptotic (%),[5],83%
same,Population Fragmented Nuclei (%),[5],22%
same,Population Healthy Nuclei (%),[5],68%
same,Population Hoechst High Intensity Objects (%),[5],2%
same,Population Membrane Permeable-Phenotype (%),[5],3%
same,Population Mitochondria Different-Phenotype (%),[5],1%
same,Population Mitotic Cells (%),[5],16%
same,Population Normal (%),[5],97%
same,Population Pyknosed Nuclei (%),[5],8%
same,Population Tubulin-Different-Phenotype (%),[5],2%
same,Total Cell Count,[5],292
same,Population Apoptotic (%),[6],90%
same,Population Fragmented Nuclei (%),[6],16%
same,Population Healthy Nuclei (%),[6],77%
same,Population Hoechst High Intensity Objects (%),[6],1%
same,Population Membrane Permeable-Phenotype (%),[6],6%
same,Population Mitotic Cells (%),[6],10%
same,Population Normal (%),[6],98%
same,Population Pyknosed Nuclei (%),[6],5%
same,Population Tubulin-Different-Phenotype (%),[6],3%
same,Total Cell Count,[6],170
same,Population Apoptotic (%),[7],81%
same,Population Fragmented Nuclei (%),[7],19%
same,Population Healthy Nuclei (%),[7],73%
same,Population Hoechst High Intensity Objects (%),[7],2%
same,Population Membrane Permeable-Phenotype (%),[7],5%
same,Population Mitochondria Different-Phenotype (%),[7],1%
same,Population Mitotic Cells (%),[7],18%
same,Population Normal (%),[7],97%
same,Population Pyknosed Nuclei (%),[7],6%
same,Population Tubulin-Different-Phenotype (%),[7],2%
same,Total Cell Count,[7],337
same,Population Apoptotic (%),[8],100%
same,Population Fragmented Nuclei (%),[8],17%
same,Population Healthy Nuclei (%),[8],79%
same,Population Membrane Permeable-Phenotype (%),[8],11%
same,Population Mitochondria Different-Phenotype (%),[8],3%
same,Population Mitotic Cells (%),[8],0%
same,Population Pyknosed Nuclei (%),[8],2%
same,Population Tubulin-Different-Phenotype (%),[8],6%
same,Total Cell Count,[8],142
same,Population Apoptotic (%),[9],79%
same,Population Fragmented Nuclei (%),[9],16%
same,Population Healthy Nuclei (%),[9],78%
same,Population Hoechst High Intensity Objects (%),[9],1%
same,Population Membrane Permeable-Phenotype (%),[9],2%
same,Population Mitochondria Different-Phenotype (%),[9],2%
same,Population Mitotic Cells (%),[9],20%
same,Population Normal (%),[9],98%
same,Population Pyknosed Nuclei (%),[9],5%
same,Population Tubulin-Different-Phenotype (%),[9],2%
same,Total Cell Count,[9],440
same,Population Apoptotic (%),[10],73%
same,Population Fragmented Nuclei (%),[10],17%
same,Population Healthy Nuclei (%),[10],73%
same,Population Hoechst High Intensity Objects (%),[10],2%
same,Population Membrane Permeable-Phenotype (%),[10],3%
same,Population Mitochondria Different-Phenotype (%),[10],4%
same,Population Mitotic Cells (%),[10],26%
same,Population Normal (%),[10],97%
same,Population Pyknosed Nuclei (%),[10],8%
same,Population Tubulin-Different-Phenotype (%),[10],1%
same,Total Cell Count,[10],231
same,Population Apoptotic (%),[11],90%
same,Population Fragmented Nuclei (%),[11],14%
same,Population Healthy Nuclei (%),[11],74%
same,Population Hoechst High Intensity Objects (%),[11],4%
same,Population Membrane Permeable-Phenotype (%),[11],6%
same,Population Mitochondria Different-Phenotype (%),[11],1%
same,Population Mitotic Cells (%),[11],9%
same,Population Normal (%),[11],95%
same,Population Pyknosed Nuclei (%),[11],10%
same,Population Tubulin-Different-Phenotype (%),[11],2%
same,Total Cell Count,[11],505
same,Population Fragmented Nuclei (%),[12],16%
same,Population Healthy Nuclei (%),[12],77%
same,Population Membrane Permeable-Phenotype (%),[12],16%
same,Population Mitochondria Different-Phenotype (%),[12],2%
same,Population Mitotic Cells (%),[12],10%
same,Population Pyknosed Nuclei (%),[12],5%
same,Population Tubulin-Different-Phenotype (%),[12],6%
same,Total Cell Count,[12],184
